In ChEMBL document CHEMBL1156797, “Synthesis and antiplasmodial activity of new indolone N-oxide derivatives” (J Med Chem, 2010):

How the values were obtained:
[1] = test system: Plasmodium falciparum; test: Antimalarial activity against Plasmodium falciparum K1 assessed as [3H]hypoxanthine incorporation by scintillation counting; type: functional, organism-based
[2] = Selectivity index, ratio of CC50 for human MCF7 cells to IC50 for chloroquine-resistant Plasmodium falciparum FcB1; type: functional
In short: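 XTT 0.5 mg/mL added for 180 min, formazan read at 450 nm, value taken from dose–response curves, two experiments in triplicate. This CC50 is divided by the FcB1 IC50 to give the index.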

[3] = test system: Plasmodium falciparum; test: Antimalarial activity against chloroquine-resistant Plasmodium falciparum FcB1 assessed as [3H]hypoxanthine incorporation after 48 hrs by beta-counter; type: functional, organism-based; details: FcB1/Columbia
In short: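 Primary assay (Toulouse) on FcB1 cultured in RPMI with 25 mM HEPES and 10% human serum, O RBCs. Serial dilutions in triplicate, 2% parasitaemia, 2% haematocrit, 48 h at 37 °C, 5% CO2. [3H]-hypoxanthine added at 24 h, freeze-thaw harvest, β-counting. IC50 by linear regression on the linear segment of the semilog inhibition curve. Three independent repeats.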

[4] = test system: Plasmodium falciparum; test: Resistance index, ratio of IC50 for chloroquine-resistant Plasmodium falciparum FcB1 to IC50 for drug-sensitive Plasmodium falciparum 3D7; type: functional
[5] = Cytotoxicity against human MCF7 cells after 48 hrs by MTT assay; type: cell-based
[6] = test system: Plasmodium falciparum; test: Antimalarial activity against drug-sensitive Plasmodium falciparum 3D7 assessed as [3H]hypoxanthine incorporation by scintillation counting; type: functional, organism-based
[7] = test system: Plasmodium falciparum; test: Resistance index, ratio of IC50 for chloroquine-resistant Plasmodium falciparum K1 to IC50 for drug-sensitive Plasmodium falciparum 3D7; type: functional
[8] = Cytotoxicity against human KB cells after 72 hrs by alamar blue assay; type: cell-based
In short: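 KB cells were seeded at 4×10^4 cells/mL in RPMI 1640 with 10% heat-inactivated FCS and left 24 h at 37 °C, 5% CO2. A dilution series was added in triplicate for 72 h, then AlamarBlue for 2–4 h. Fluorescence was read at ex 530/em 585 nm, with podophyllotoxin as positive control and values from curve fitting.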

O=C1C(c2ccc(Oc3ccccc3)cc2)=[N+]([O-])c2ccccc21
IC50 [1]: 0.06 µM | Ratio CC50/IC50 [2]: 42 | IC50 [3]: 0.264 µM | Ratio IC50 [4]: 1.8 | CC50 at 48 h [5]: 11.1 µM | IC50 [6]: 0.148 µM | Ratio IC50 [7]: 0.4

COc1ccc2c(c1)C(=O)C(c1ccccc1)=[N+]2[O-]
Ratio CC50/IC50 [2]: 73 | IC50 [3]: 0.184 µM | CC50 at 48 h [5]: 13.4 µM

O=C1C(c2ccc(C(F)(F)F)cc2)=[N+]([O-])c2ccccc21
Ratio CC50/IC50 [2]: 29 | IC50 [3]: 1.17 µM | CC50 at 48 h [5]: 34.3 µM

CCCC1=[N+]([O-])c2ccccc2C1=O
Ratio CC50/IC50 [2]: 2 | IC50 [3]: 12.2 µM | CC50 at 48 h [5]: 26.4 µM

O=C1C(c2ccc(Oc3ccccc3)cc2)=[N+]([O-])c2cc3c(cc21)OCO3
IC50 [1]: 0.138 µM | Ratio CC50/IC50 [2]: 74 | IC50 [3]: 0.165 µM | Ratio IC50 [4]: 0.6 | CC50 at 48 h [5]: 12.2 µM | IC50 [6]: 0.285 µM | Ratio IC50 [7]: 0.5

O=C1C(c2ccc(CO)cc2)=[N+]([O-])c2ccccc21
Ratio CC50/IC50 [2]: 10 | IC50 [3]: 3.95 µM | CC50 at 48 h [5]: 39.5 µM

COc1ccc2c(c1)[N+]([O-])=C(c1ccc(Cl)cc1)C2=O
Ratio CC50/IC50 [2]: 69 | IC50 [3]: 0.15 µM | CC50 at 48 h [5]: 10.4 µM

CCN(CC)c1ccc(C2=[N+]([O-])c3ccc(OC)cc3C2=O)cc1
Ratio CC50/IC50 [2]: 134 | IC50 [3]: 0.131 µM | CC50 at 48 h [5]: 17.6 µM

O=C1C(c2ccc(Oc3ccccc3)cc2)=[N+]([O-])c2cc(OCc3ccccc3)ccc21
Ratio CC50/IC50 [2]: 3.2 | IC50 [3]: 0.665 µM | CC50 at 48 h [5]: 2.2 µM

COc1ccc2c(c1)C(=O)C(c1ccc(-c3ccc(Cl)cc3)cc1)=[N+]2[O-]
Ratio CC50/IC50 [2]: 19 | IC50 [3]: 0.63 µM | CC50 at 48 h [5]: 12.1 µM

COC(=O)c1ccc2c(c1)[N+]([O-])=C(c1ccc(OC)cc1)C2=O
Ratio CC50/IC50 [2]: 194.9 | IC50 [3]: 0.206 µM | CC50 at 48 h [5]: 40.2 µM

O=C1C(c2ccccc2)=[N+]([O-])c2cc3c(cc21)OCO3
IC50 [3]: 12.7 µM

O=C1C(c2ccc(Cl)c(Cl)c2)=[N+]([O-])c2cc3c(cc21)OCO3
Ratio CC50/IC50 [2]: 38.1 | IC50 [3]: 0.195 µM | CC50 at 48 h [5]: 7.4 µM

COc1ccc(C2=[N+]([O-])c3cc(Cl)ccc3C2=O)cc1
Ratio CC50/IC50 [2]: 116.5 | IC50 [3]: 0.191 µM | CC50 at 48 h [5]: 22.2 µM

COc1ccc(C2=[N+]([O-])c3cc(C)ccc3C2=O)cc1
Ratio CC50/IC50 [2]: 75 | IC50 [3]: 0.198 µM | CC50 at 48 h [5]: 14.9 µM

COc1ccc(C2=[N+]([O-])c3ccc(OC)cc3C2=O)c(C)c1
Ratio CC50/IC50 [2]: 0.3 | IC50 [3]: 1.04 µM | CC50 at 48 h [5]: 0.3 µM

COc1ccc2c(c1)C(=O)C(c1ccsc1)=[N+]2[O-]
Ratio CC50/IC50 [2]: 45.5 | IC50 [3]: 0.27 µM | CC50 at 48 h [5]: 12.3 µM

COc1ccc2c(c1)C(=O)C(c1ccc(OC)c(C)c1)=[N+]2[O-]
Ratio CC50/IC50 [2]: >764 | IC50 [3]: 0.044 µM | CC50 at 48 h [5]: > 33.6 µM

COc1ccc2c(c1)C(=O)C(c1ccc(C(C)(C)C)cc1)=[N+]2[O-]
Ratio CC50/IC50 [2]: 53.9 | IC50 [3]: 0.204 µM | CC50 at 48 h [5]: 11 µM

COc1ccc2cc(C3=[N+]([O-])c4cc(OCc5ccccc5)ccc4C3=O)ccc2c1
IC50 [3]: 0.73 µM

O=C1C(c2ccc(Cl)c(C(F)(F)F)c2)=[N+]([O-])c2ccccc21
Ratio CC50/IC50 [2]: 1.9 | IC50 [3]: 1.04 µM | CC50 at 48 h [5]: 2 µM

Cc1ccc(C2=[N+]([O-])c3ccccc3C2=O)cc1
Ratio CC50/IC50 [2]: 8.5 | IC50 [3]: 1.77 µM | CC50 at 48 h [5]: 15 µM

COc1ccc2c(c1)C(=O)C(c1cc(OC)c3ccccc3c1)=[N+]2[O-]
Ratio CC50/IC50 [2]: 107 | IC50 [3]: 0.135 µM | CC50 at 48 h [5]: 14.4 µM

COc1ccc2c(c1)C(=O)C(c1ccc(Cl)c(Cl)c1)=[N+]2[O-]
Ratio CC50/IC50 [2]: 81 | IC50 [3]: 0.1 µM | CC50 at 48 h [5]: 8.1 µM

CCC1=[N+]([O-])c2cc3c(cc2C1=O)OCO3
Ratio CC50/IC50 [2]: 16 | IC50 [3]: 3.56 µM | CC50 at 48 h [5]: 59 µM

COc1ccc(C2=[N+]([O-])c3cc(OC)ccc3C2=O)cc1
Ratio CC50/IC50 [2]: 83.3 | IC50 [3]: 0.106 µM | CC50 at 48 h [5]: 8.8 µM

O=C1C(c2ccc([N+](=O)[O-])cc2)=[N+]([O-])c2ccccc21
IC50 [3]: 0.056 µM | CC50 at 48 h [5]: 2.8 µM

COc1cc2c(cc1OC)[N+]([O-])=C(c1ccc(C)cc1)C2=O
IC50 [3]: 0.265 µM

O=C1C(c2ccc(F)cc2)=[N+]([O-])c2ccccc21
Ratio CC50/IC50 [2]: 72.5 | IC50 [3]: 0.12 µM | CC50 at 48 h [5]: 8.7 µM

O=C1C(c2ccc(Cl)cc2)=[N+]([O-])c2ccccc21
Ratio CC50/IC50 [2]: 66 | IC50 [3]: 0.272 µM | CC50 at 48 h [5]: 17.8 µM

O=C1C(c2ccc(Cl)cc2)=[N+]([O-])c2cc(C(F)(F)F)ccc21
Ratio CC50/IC50 [2]: 16.5 | IC50 [3]: 0.186 µM | CC50 at 48 h [5]: 3.1 µM

O=C1C(c2ccc(F)cc2)=[N+]([O-])c2cc3c(cc21)OCO3
IC50 [3]: 1.71 µM

COc1ccc2c(c1)C(=O)C(c1ccc(NC(C)=O)cc1)=[N+]2[O-]
Ratio CC50/IC50 [2]: 18.5 | IC50 [3]: 0.4 µM | CC50 at 48 h [5]: 7.4 µM

CCc1ccc(C2=[N+]([O-])c3ccccc3C2=O)cc1
Ratio CC50/IC50 [2]: >14 | IC50 [3]: 2.75 µM | CC50 at 48 h [5]: > 39.8 µM

COc1ccc2c(c1)C(=O)C(c1ccc(N)cc1)=[N+]2[O-]
Ratio CC50/IC50 [2]: 528 | IC50 [3]: 0.024 µM | CC50 at 48 h [5]: 12.7 µM

COc1ccc2c(c1)C(=O)C(c1ccc(OC(F)(F)F)cc1)=[N+]2[O-]
IC50 [1]: 0.081 µM | Ratio CC50/IC50 [2]: 415 | IC50 [3]: 0.02 µM | Ratio IC50 [4]: 0.7 | CC50 at 48 h [5]: 8.3 µM | CC50 at 72 h [8]: 11 µM | IC50 [6]: 0.03 µM | Ratio IC50 [7]: 2.7

COc1ccc(C2=[N+]([O-])c3cc(OC(F)(F)F)ccc3C2=O)cc1
IC50 [1]: 0.112 µM | Ratio CC50/IC50 [2]: 88.1 | IC50 [3]: 0.133 µM | Ratio IC50 [4]: 6.3 | CC50 at 48 h [5]: 11.7 µM | CC50 at 72 h [8]: 16 µM | IC50 [6]: 0.021 µM | Ratio IC50 [7]: 5.3

COc1ccc2c(c1)C(=O)C(c1ccc(Cl)cc1Cl)=[N+]2[O-]
Ratio CC50/IC50 [2]: >136 | IC50 [3]: 0.227 µM | CC50 at 48 h [5]: > 31 µM

COc1ccc2c(c1)C(=O)C(c1ccccc1Cl)=[N+]2[O-]
IC50 [3]: 1.13 µM

COc1ccc(C2=[N+]([O-])c3cc(C(F)(F)F)ccc3C2=O)cc1
Ratio CC50/IC50 [2]: 58.8 | IC50 [3]: 0.135 µM | CC50 at 48 h [5]: 7.9 µM

COc1ccc(C2=[N+]([O-])c3cc([N+](=O)[O-])ccc3C2=O)cc1
Ratio CC50/IC50 [2]: 63.2 | IC50 [3]: 0.345 µM | CC50 at 48 h [5]: 21.8 µM

COc1cc2c(cc1OC)[N+]([O-])=C(c1ccccc1)C2=O
IC50 [3]: 1.89 µM

O=C1C(c2ccsc2)=[N+]([O-])c2cc(Cl)ccc21
Ratio CC50/IC50 [2]: 38 | IC50 [3]: 0.13 µM | CC50 at 48 h [5]: 4.9 µM

COc1ccc2c(c1)C(=O)C(c1ccc(Cl)c(C)c1)=[N+]2[O-]
Ratio CC50/IC50 [2]: 3425 | IC50 [3]: 0.003 µM | CC50 at 48 h [5]: 10.3 µM

CC(C)CC1=[N+]([O-])c2ccccc2C1=O
Ratio CC50/IC50 [2]: <9 | IC50 [3]: > 4.5 µM | CC50 at 48 h [5]: 43.1 µM

COc1ccc2c(c1)C(=O)C(c1ccc(C(C)=O)cc1)=[N+]2[O-]
IC50 [3]: 0.256 µM | CC50 at 48 h [5]: 40.2 µM

COc1ccc2cc(C3=[N+]([O-])c4cc5c(cc4C3=O)OCO5)ccc2c1
CC50 at 48 h [5]: 25.6 µM
